# Where “and” joins values, the source holds several entries; their conditions need not be identical. Equal entries are not always repeated.
# Target: Methionine--tRNA ligase, mitochondrial (Homo sapiens) (UniProt Q96GW9)
# Assay: inhibitors of human mitochondrial MetRS, late-stage follow-up, selectivity assay for T. brucei MetRS inhibitor project, biochemical, radioactivity, round 1 (AID 743061);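 further: 0% = DMSO with full reaction and 100% = DMSO wells lacking tRNA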
# Conditions: recombinant human mtMetRS, [3H]Met tRNA charging, at 10 µM, stronger effect = higher value
# How it was run: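 Material – recombinant human mitochondrial methionyl-tRNA synthetase (MetRS) · Input – 13 nM enzyme · Also added – 240 nM [3H]methionine with bulk E. coli tRNA acceptor · Compound dosing – 10 and 1 µM · Schedule – 15 min preincubation, 1 h reaction, room temperature · Detection – scintillation counts of TCA-precipitated charged tRNA on filters · Benchmarks – high DMSO, low without tRNA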
row,SMILES,inhibition
1,COc1ccccc1NS(=O)(=O)c1cccc(NC(=O)Nc2ccccc2)c1,19.1%
2,COc1ccccc1-n1c(SCC(=O)Nc2ccc(Cl)cc2)nc(O)c(Cc2ccccc2)c1=O,-19.7%
3,CCN(CC)C(=O)C(=O)c1cn(CC(=O)Nc2ccccc2OC)c2ccccc12,-1.19%
4,O=C(NCc1nc2ccccc2[nH]1)C1=C[C@@H](c2ccc(Br)cc2)C[C@@H](OCCCCO)O1,29%
5,O=C(NCc1nc2ccccc2[nH]1)C1=C[C@@H](c2ccc3c(c2)OCO3)C[C@@H](OCCCCO)O1,-0.58%
6,O=C(N/C(=C\c1cccnc1)c1nc2ccccc2[nH]1)c1cccc(Br)c1,4.89%
7,Cc1cccc2[nH]c(CCN(C)C(=O)c3cccc(C4CCNC4)c3)nc12 (stereo not given),-5.77%
8,Brc1cnc2nc(SCc3nc4ccccc4[nH]3)[nH]c2c1,-14.2%
9,O=C1CC(NCCc2ccccc2)C(=O)N1c1ccc(Br)cc1 (stereo not given),6.62%
10,O=C(Cn1cc(C(=O)c2ccco2)c2ccccc21)Nc1cccc(C(F)(F)F)c1,19.7%
11,O=C(Nc1ccc(F)c(Cl)c1)C1CC(=O)n2c(nc3ccccc32)N1 (stereo not given),4.32% and 12.5%
12,O=C(CC=NOCc1ccc([N+](=O)[O-])cc1)Nc1ccc(Br)cc1,-6.71%
13,O=C(NCc1nc2ccccc2[nH]1)C1=C[C@@H](c2ccccc2)C[C@@H](OCc2ccc(CO)cc2)O1,15.8%
14,Cc1cccc2[nH]c(C3CCCN(C(=O)c4cccc5cccnc45)C3)nc12 (stereo not given),2.39%
15,O=C(NCc1nc2ccccc2[nH]1)C1=C[C@H](c2ccccc2)C[C@H](OCc2ccc(CO)cc2)O1,12.7%
16,CCc1ccc2c(c1)c1nnc(SCC(=O)Nc3ccc4c(c3)OCO4)nc1n2C,5.87%
17,COc1ccc(CCN(C(=S)Nc2ccccc2)C2CC(=O)N(c3ccc(Cl)cc3)C2=O)cc1 (stereo not given),61.9%
18,O=C(NCCc1nc2ccccc2[nH]1)c1ccc(Cl)cc1,7.1%

row,SMILES,inhibition
1,CC(=O)c1c[nH]c(C(=O)NCc2cccc(C(F)(F)F)c2)c1,43.8%
2,CCN(CC)C(=O)C(=O)c1cn(CC(=O)Nc2cccc(C(F)(F)F)c2)c2ccccc12,40.8%
3,Cc1ccc(C(=O)NCCc2nc3ccccc3[nH]2)cc1C,1.68%
4,O=C(CSc1nnc2c(n1)[nH]c1ccc(Br)cc12)NCc1ccccc1,21.6%
5,O=C1CC(N(CCc2ccccc2)C(=S)Nc2ccccc2)C(=O)N1c1ccc(Br)cc1 (stereo not given),25.6%
6,CC(=O)N(CCc1ccccc1)C1CC(=O)N(c2ccc(Cl)cc2)C1=O (stereo not given),-2.95%
7,CC(C)OCCCN1CC(=O)N2C(c3cccc([N+](=O)[O-])c3)c3[nH]c4ccccc4c3C[C@H]2C1=O (stereo not given in full),-3.65%
8,O=C(NCCc1nc2ccccc2[nH]1)c1ccc(Cl)c([N+](=O)[O-])c1,25.5%
9,CCc1ccc2[nH]c3nc(SCC(=O)NCc4cccc(OC)c4)nnc3c2c1,13.1%
10,CC(CC(=O)Nc1cccc(Br)c1)=NNC(=O)c1ccc(O)cc1O,4.55%
11,CCO[C@H]1OC(C(=O)NCc2nc3ccccc3[nH]2)=C[C@@H](c2ccc(Br)cc2)[C@@H]1CCCO,11.7%
12,Cc1[nH]c2ccc(Br)cc2c(=O)c1CN1CCCCCC1,-11%
13,COc1ccc(OCC(O)CNC(=O)Nc2ccc(Cl)cc2)cc1 (stereo not given),0.31%
14,C[C@H](O)[C@@H]1C(=O)N2CCc3c([nH]c4ccccc34)[C@@H]2C[C@@H]1N(C)Cc1ccc2c(c1)OCO2,24.8%
15,CCC(=O)c1cn(CC(=O)Nc2cccc(C(F)(F)F)c2)c2ccccc12,-3.88%
16,O=C(CCC(=O)Nc1cccc([N+](=O)[O-])c1)NN=Cc1cccs1,-14.1%
17,O=C(NCc1nc2ccccc2[nH]1)C1=C[C@H](c2ccc3c(c2)OCO3)C[C@H](OCCCCO)O1,10.2%
